Assay results as given in paper PMC7233196 (ACS chemical biology, 2020).

Legend:
Assay in all cases: BRET ratio titration, purified sensor
Type in all cases: binding
[1] = molecular target: Vcp157-Cp (CpYcgR); settings: read-out: KD(nM)^a; 3 nM sensor; pH 7.2, 100 mM KCl, 10 mM DTT, 0.1% BSA, 28 °C; Hill fit
Summary of the method: (§1)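 Coelenterazine-h substrate (60 μM in HEPES/KCl/300 mM ascorbate, pre-equilibrated ≥30 min at RT) added, 20 μL into 100 μL. Emission read at 460 and 530 nm, 28 °C, every 30 s for 10 min. BRET ratio taken at 2 min.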

[2] = molecular target: tVYN-Tb (TbYcgR); settings: read-out: KD(nM)^a; 3 nM sensor; pH 7.2, 100 mM KCl, 10 mM DTT, 0.1% BSA, 28 °C; Hill fit
Summary of the method: as §1

[3] = molecular target: tVYN-Nt (NtYcgR); settings: read-out: KD(nM)^a; 3 nM sensor; pH 7.2, 100 mM KCl, 10 mM DTT, 0.1% BSA, 28 °C; Hill fit
Summary of the method: as §1

[4] = molecular target: VYN-Tb (TbYcgR); settings: read-out: KD(nM)^a; 3 nM sensor; pH 7.2, 100 mM KCl, 10 mM DTT, 0.1% BSA, 28 °C; Hill fit
Summary of the method: as §1

[5] = molecular target: VYN-Nt (NtYcgR); settings: read-out: KD(nM)^a; 3 nM sensor; pH 7.2, 100 mM KCl, 10 mM DTT, 0.1% BSA, 28 °C; Hill fit
Summary of the method: as §1

[6] = molecular target: T1, VYN-Ec (EcYcgR) (Escherichia coli, UniProt P76010)
T1 sequence (P76010 1-244): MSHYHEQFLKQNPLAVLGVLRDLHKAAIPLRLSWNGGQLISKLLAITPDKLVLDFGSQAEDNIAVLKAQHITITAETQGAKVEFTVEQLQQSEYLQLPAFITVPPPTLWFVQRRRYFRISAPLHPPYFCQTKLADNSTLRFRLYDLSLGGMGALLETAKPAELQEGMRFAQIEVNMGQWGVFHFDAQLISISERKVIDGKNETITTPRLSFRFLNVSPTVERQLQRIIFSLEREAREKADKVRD
Summary of the method: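 Coelenterazine-h prepared at 60 μM in HEPES/KCl/300 mM ascorbate (≥30 min RT), then added. Emission at 460 and 530 nm read at 30 s intervals for 10 min, 28 °C; BRET ratio taken 2 min post-substrate.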

[7] = molecular target: tVYN-NtΔ (NtYcgRΔ); settings: read-out: KD(nM)^a; 3 nM sensor; pH 7.2, 100 mM KCl, 10 mM DTT, 0.1% BSA, 28 °C; Hill fit
Summary of the method: as §1

[8] = molecular target: Vcp173-Nt (NtYcgR); settings: read-out: KD(nM)^a; 3 nM sensor; pH 7.2, 100 mM KCl, 10 mM DTT, 0.1% BSA, 28 °C; Hill fit
Summary of the method: as §1

[9] = molecular target: Vcp229-Nt (NtYcgR); settings: read-out: KD(nM)^a; 3 nM sensor; pH 7.2, 100 mM KCl, 10 mM DTT, 0.1% BSA, 28 °C; Hill fit
Summary of the method: as §1

Nc1nc2c(ncn2[C@@H]2O[C@@H]3COP(=O)(O)O[C@H]4[C@@H](O)[C@H](n5cnc6c(=O)[nH]c(N)nc65)O[C@@H]4COP(=O)(O)O[C@H]3[C@H]2O)c(=O)[nH]1 [c-di-GMP]
Kd [1]: 96 ± 6 nM | Kd [2]: 12 ± 1 nM | Kd [3]: 20 ± 1 nM | Kd [4]: 8 ± 0.4 nM | Kd [5]: 14 ± 4 nM | Kd [6]: 50 ± 4 nM | Kd [7]: 54 ± 4 nM | Kd [8]: 17 ± 4 nM | Kd [9]: 14 ± 1 nM
